{"source": "ChEMBL document CHEMBL1154037", "about": "“In vivo targeting of tumor-associated carbonic anhydrases using acetazolamide derivatives” (Bioorg Med Chem Lett, 2009)", "key": {"Mus musculus [1]": {"tested_on": "Mus musculus", "assay": "Drug uptake in human LS 174T cells xenografted BALB/c nu/nu mouse at 1.26 umol, iv after 1 hr", "type": "ADME, organism-based, LS174T", "details": "in vivo", "how_it_was_run": "(§1)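 Balb/c nu/nu mice carried subcutaneous LS174T tumors of about 500 mg. They received 680 µg (1.26 µmol) of fluorescent compound in the tail vein and were sacrificed 1 h or 2 h later. Fluorescence microscopy was done on 10 µm sections of tumor, muscle, heart, lung, intestine, spleen, kidney and liver. Exposures were 900 ms (1 h) and 1100 ms (2 h).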"}, "Kidney": {"tested_on": "Kidney", "assay": "Drug uptake in human LS 174T cells xenografted BALB/c nu/nu mouse kidney at 1.26 umol, iv after 1 hr", "type": "ADME, organism-based, LS174T", "details": "in vivo", "how_it_was_run": "as §1"}, "Liver": {"tested_on": "Liver", "assay": "Drug uptake in human LS 174T cells xenografted BALB/c nu/nu mouse liver at 1.26 umol, iv after 1 hr", "type": "ADME, organism-based, LS174T", "details": "in vivo", "how_it_was_run": "as §1"}, "Mus musculus [2]": {"tested_on": "Mus musculus", "assay": "Drug uptake in human LS 174T cells xenografted BALB/c nu/nu mouse at 1.26 umol, iv after 2 hrs", "type": "ADME, organism-based, LS174T", "details": "in vivo", "how_it_was_run": "as §1"}, "Intestine": {"tested_on": "Intestine", "assay": "Drug uptake in human LS 174T cells xenografted BALB/c nu/nu mouse intestine at 1.26 umol, iv after 1 hr", "type": "ADME, organism-based, LS174T", "details": "in vivo", "how_it_was_run": "as §1"}, "Carbonic anhydrase 9 [3]": {"biological_target": "T1, Carbonic anhydrase 9 (Homo sapiens, UniProt Q16790)", "assay": "Inhibition of human CA9 catalytic domain using 4-nitrophenylacetate substrate by colorimetry", "how_it_was_run": "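CA IX esterase activity was measured colorimetrically via conversion of 4-nitrophenylacetate and reported as Ki. Line 15 was run in the presence of 10 µM mouse serum albumin.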"}, "[4]": {"assay": "Drug uptake in human LS 174T cells assessed as increase in fluorescence intensity at 3 uM by FACS method relative to untreated control", "type": "ADME, cell-based", "details": "ls174t", "how_it_was_run": "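LS174T cells were incubated with fluorescein-labelled compound at 0.26 or 3 µM and analysed by flow cytometry in the FITC channel. Mean fluorescence was compared with unstained cells. Free FAM served as a dye control, and polyclonal anti-CA IX staining confirmed antigen presence.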"}, "Homo sapiens [5]": {"tested_on": "Homo sapiens", "assay": "Antitumor activity against human SK-RC-52 cells xenografted BALB/c nu/nu mouse assessed as inhibition of tumor growth at 340 ug, iv administered as 5 weekly injection schedule for 3 consecutive weeks", "type": "functional, organism-based", "how_it_was_run": "(§2)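 Subcutaneous xenografts in Balb/c nude mice, n = 5 per group. Dosing was 340 µg (17 mg/kg, 0.5 µmol) per injection i.v. Vehicle was saline with 15% (v/v) DMSO, and controls received vehicle alone. Read-out was tumor volume over time, given as mean ± SE.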"}, "Albumin": {"biological_target": "Albumin (Homo sapiens, UniProt P02768)", "sequence (P02768 whole entry)": "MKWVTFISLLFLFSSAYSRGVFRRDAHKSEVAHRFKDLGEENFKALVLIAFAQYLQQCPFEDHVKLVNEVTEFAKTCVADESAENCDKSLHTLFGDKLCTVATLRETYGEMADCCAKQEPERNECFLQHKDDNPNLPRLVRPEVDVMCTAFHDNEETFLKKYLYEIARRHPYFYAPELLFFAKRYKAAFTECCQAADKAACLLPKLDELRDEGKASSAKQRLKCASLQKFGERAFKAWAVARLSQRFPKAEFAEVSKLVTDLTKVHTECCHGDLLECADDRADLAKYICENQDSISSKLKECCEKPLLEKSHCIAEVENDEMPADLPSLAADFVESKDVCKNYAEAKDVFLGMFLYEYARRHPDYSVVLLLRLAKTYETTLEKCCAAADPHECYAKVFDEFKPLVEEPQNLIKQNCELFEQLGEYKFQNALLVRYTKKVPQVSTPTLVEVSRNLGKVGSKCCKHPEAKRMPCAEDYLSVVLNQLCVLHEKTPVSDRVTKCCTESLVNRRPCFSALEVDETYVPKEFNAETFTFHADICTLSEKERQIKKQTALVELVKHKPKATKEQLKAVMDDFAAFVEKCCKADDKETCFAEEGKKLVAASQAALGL", "assay": "Binding affinity to HSA by isothermal titration calorimetry", "type": "ADME"}, "Carbonic anhydrase 9 [6]": {"biological_target": "T1, Carbonic anhydrase 9", "assay": "Binding affinity to human CA9 catalytic domain by isothermal titration calorimetry"}, "LS174T [7]": {"tested_on": "LS174T", "assay": "Antitumor activity against human LS 174T cells xenografted BALB/c nu/nu mouse assessed as inhibition of tumor growth at 340 ug, iv administered as 5 weekly injection schedule for 2 consecutive weeks", "type": "functional, organism-based", "how_it_was_run": "as §2"}, "Blood [8]": {"tested_on": "Blood", "assay": "Drug level in human SK-RC-52 cells xenografted BALB/c nu/nu mouse blood at 0.5 umol. iv", "type": "ADME, cell-based", "details": "read-out: Drug uptake", "how_it_was_run": "(§3)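 A bolus i.v. injection of 340 µg (0.5 µmol) was given to tumor-bearing mice. Blood concentration was estimated immediately at the end of the bolus injection.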"}, "Mus musculus [9]": {"tested_on": "Mus musculus", "assay": "Toxicity in human SK-RC-52 cells xenografted BALB/c nu/nu mouse assessed as effect on body weight at 340 ug, iv administered as 5 weekly injection schedule for 3 consecutive weeks", "type": "organism-based", "details": "in vivo", "how_it_was_run": "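SK-RC-52 xenografted Balb/c nude mice, n = 5, given 340 µg (17 mg/kg) per injection i.v. in saline with 15% (v/v) DMSO. Body weight was monitored during therapy and expressed as % of body weight on day 1 of treatment.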"}, "Blood [10]": {"tested_on": "Blood", "assay": "Drug level in human LS 174T cells xenografted BALB/c nu/nu mouse blood at 0.5 umol. iv", "type": "ADME, cell-based, LS174T", "details": "in vivo, read-out: Drug uptake", "how_it_was_run": "as §3"}, "Mus musculus [11]": {"tested_on": "Mus musculus", "assay": "Toxicity in human SK-RC-52 cells xenografted BALB/c nu/nu mouse assessed as effect on body weight at 20 mg/kg, ip", "type": "organism-based", "set-up": "dose 20 mg/kg, route intraperitoneal", "details": "in vivo"}, "Homo sapiens [12]": {"tested_on": "Homo sapiens", "assay": "Antitumor activity against human SK-RC-52 cells xenografted BALB/c nu/nu mouse assessed as inhibition of tumor growth at 20 mg/kg, ip", "type": "functional, organism-based", "set-up": "dose 20 mg/kg"}, "Mus musculus [13]": {"tested_on": "Mus musculus", "assay": "Toxicity in human SK-RC-52 cells xenografted BALB/c nu/nu mouse assessed as effect on body weight at 25 mg/kg, ip", "type": "organism-based", "set-up": "dose 25 mg/kg, route intraperitoneal", "details": "in vivo"}, "LS174T [14]": {"tested_on": "LS174T", "assay": "Antitumor activity against human LS 174T cells xenografted BALB/c nu/nu mouse assessed as inhibition of tumor growth at 25 mg/kg, ip", "type": "functional, organism-based", "set-up": "dose 25 mg/kg", "how_it_was_run": "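Balb/c nude mice with subcutaneous LS174T human colorectal xenografts, dosed i.p. at 25 mg/kg/day. Vehicle controls received saline containing 15% (v/v) DMSO i.v. Tumor growth was followed as mean tumor volume ± SE, n = 5 per group. Body weight was also tracked as % of day-1 weight.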"}}, "note": "pKd, pKi: −log10 of the molar value. Calls of active or inactive are those of the source. No cut-off for these calls is given here.", "data": [{"molecule": "NS(=O)(=O)c1nnc(NC(=O)c2ccc(-c3c4ccc(=O)cc-4oc4cc(O)ccc34)c(C(=O)O)c2)s1", "values": [{"measurement": "Drug uptake", "setting": "Mus musculus [1]", "value": "Active"}, {"measurement": "Drug uptake", "setting": "Kidney", "value": "Active"}, {"measurement": "Drug uptake", "setting": "Liver", "value": "Active"}, {"measurement": "Drug uptake", "setting": "Mus musculus [2]", "value": "Active"}, {"measurement": "Drug uptake", "setting": "Intestine", "value": "Active"}, {"measurement": "pKi", "setting": "Carbonic anhydrase 9 [3]", "value": 6.66}, {"measurement": "fold change (FC)", "setting": "[4]", "value": "> 10"}]}, {"molecule": "NS(=O)(=O)c1nnc(NC(=O)CCC(=O)NC(CCCCNC(=O)CCCc2ccc(I)cc2)C(=O)O)s1", "note": "(stereo not drawn)", "values": [{"measurement": "Activity", "setting": "Homo sapiens [5]", "value": "Active"}, {"measurement": "pKd", "setting": "Albumin", "value": 6.09}, {"measurement": "pKd", "setting": "Carbonic anhydrase 9 [6]", "value": 8.49}, {"measurement": "Activity", "setting": "LS174T [7]", "value": "inactive"}, {"measurement": "concentration", "setting": "Blood [8]", "value": 250, "unit": "µM"}, {"measurement": "Activity", "setting": "Mus musculus [9]", "value": "Non-toxic"}, {"measurement": "concentration", "setting": "Blood [10]", "value": 250, "unit": "µM"}]}, {"molecule": "CCN(CC)CCNC(=O)c1c(C)[nH]c(/C=C2\\C(=O)Nc3ccc(F)cc32)c1C", "note": "[SUNITINIB]", "values": [{"measurement": "Activity", "setting": "Mus musculus [11]", "value": "Non-toxic"}, {"measurement": "Activity", "setting": "Homo sapiens [12]", "value": "Active"}]}, {"molecule": "O=c1[nH]cc(F)c(=O)[nH]1", "note": "[FLUOROURACIL]", "values": [{"measurement": "Activity", "setting": "Mus musculus [13]", "value": "Toxic"}, {"measurement": "Activity", "setting": "LS174T [14]", "value": "Active"}]}]}
